# A selection: hits, their analogues and other compounds. The true share with any hit is near 1.9%.
# Ins promoter up = MIN6 insulin promoter up-regulation; MIN6 insulin promoter-GFP reporter, high-content imaging; active compounds read high; z-score at 5 µM; 190,000 tested, 0.3% active; AID 1625;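 active = z-score above 3 at 5 µM with at least 500 cells counted in the well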
# b-catenin transl = modulators of beta-catenin nuclear translocation; nuclear translocation activity, % at 5 µM; HeLa beta-catenin nuclear translocation, immunofluorescence imaging; 190,000 tested, 0.3% active; AID 1665;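 active = nuclear translocation activity above 50% at 5 µM, with a well cell count of 50 or more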;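 also: per-cell ratio of nuclear to cytoplasmic median beta-catenin stain intensity; plate controls were DMSO negative control for no effect and GSK-3 inhibitor IX positive control for full effect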
#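 test system = HeLa cells, endogenous beta-catenin | dosing = single 5 µM dose plus 0.02–20 µM confirmation series | times = compound treatment 24 h, 37°C, 5% CO2 | technique = beta-catenin immunofluorescence imaging with DAPI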
# Autophagy mod = autophagy modulation, high-content screen. MEF GFP-LC3 puncta imaging; test concentration mostly 10 µM. calls only at 10 µM (by protocol). 190,000 tested, 0.98% active. AID 463193;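 active = percentage of spot-positive cells more than 3 SD above its plate mean, without a fluorescence outlier flag or 80% toxicity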;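 also: spot-positive cell cutoff set from DMSO-treated cells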
# MT stabilize HCS = stabilizes microtubules in HeLa cells. HeLa tubulin immunostaining HCS, 24 h; share of cells brighter than vehicle mean+2SD. % tubulin-high responders, % at 10 µM. 200,000 tested, 0.83% active;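 active = plate Z-score above 3 for both tubulin-high and condensed-nucleus cell shares, with cell loss under 80%, at 10 µM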;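 also: anti alpha tubulin signal scored within the nucleus-defined area of each cell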
# An asterisk follows results filed as active; i = inactive; · = not tested or not shown; + = active, no number; ! = a repeat was not active.
SMILES,Ins promoter up,b-catenin transl,Autophagy mod,MT stabilize HCS
N#CC1=C(N)Oc2c(c(=O)sc3ccccc23)C1c1cccnc1 (stereo not drawn),0.4,9,i,10
CCN(CC)c1ccc(N=Cc2c(O)n(Cc3ccccc3)c(=O)[nH]c2=O)cc1,0.48,1,+!,2
CCOC(=O)c1c(-n2c(C)cc(C=C3C(=O)NC(=S)NC3=O)c2C)sc2c1CCCC2,-0.03,4,i,68
CCOc1ccccc1-n1c(O)c(C=Nc2ccc(N(CC)CC)cc2)c(=O)[nH]c1=O,·,-5,i,22*
CCC(=NCCN1CCCCC1)c1c(O)n(C)c(=O)n(C)c1=O,0.23,·,+,3
Nc1cc2nc3ccccc3nc2cc1N,3.7*,-2,·,·
O=C(c1cc2c(s1)-c1ccccc1OC2)N1CCC2(CC1)OCCO2,-0.31,14,i,54*
COc1c(C)cc(C(=O)C2CCCN(Cc3cccc(C)n3)C2)cc1C (stereo not drawn),-0.46,1,i,2
COc1ccc(OCC(=O)N2CCN(Cc3ccc(SC)cc3)CC2)cc1,-0.56,2,i,3
Cn1c(O)c(C(=NCCN2CCCCC2)c2ccccc2Cl)c(=O)n(C)c1=O,-0.55,-6,i,1
O=C(N/N=C/c1c(O)n(Cc2ccccc2)c(=O)[nH]c1=O)c1ccccc1O,0.9,0,i,11
COc1ccc(CC(=O)N2CCN(C)CC2)cc1,3.5*,1,i,4
CCN(CC)c1ccc(N=Cc2c(O)n(-c3ccccc3C)c(=O)[nH]c2=O)cc1,-0.05,·,i,9
O=C(Nc1ccccc1)NC1CC2CCC(C1)N2 (stereo not drawn),-0.04,-8,i,7
O=C(N/N=C/c1c(O)n(Cc2ccc(F)cc2)c(=O)[nH]c1=O)c1ccccc1O,-0.32,6,i,14*
Cc1cc(Oc2ccc(C(F)(F)F)cc2[N+](=O)[O-])c2c3c(c(=O)oc2c1)CCCC3,0.08,-2,i,6
NC(=O)CS(=O)C(c1ccccc1)c1ccccc1 (stereo not drawn),-0.13,-5,·,·
Cc1ccc(CN2C3CCCC2CC(NC(=O)Nc2cccc(F)c2)C3)cc1 (stereo not drawn),-0.14,-1,+,1
O=C1OCc2cc(N=Nc3c(O)[nH]c(=O)[nH]c3=O)ccc21,-0.67,-2,·,·

# Screens as filed in PubChem BioAssay.
